This is an account of results in PMC5952261 (ACS Infectious Diseases, 2018).

The test system of assay [1] is P. aeruginosa FADDI-PA092. Kind of assay: MIC in CAMHB. The following applies: polymyxin resistant, 10^6 CFU/mL, 18 h, 37 °C, visible growth. The assay is classed as cell-based, Pseudomonas aeruginosa.
Assay [2] concerns P. aeruginosa FADDI-PA002. As to the kind of experiment: MIC in CAMHB. It counts as cell-based, Pseudomonas aeruginosa. The following applies: polymyxin susceptible, 10^6 CFU/mL, 18 h, 37 °C, visible growth.
The subject of assay [3] is polymyxin-sensitive P. aeruginosa isolates. Kind of assay: MIC in CAMHB, panel summary. It counts as cell-based, Pseudomonas aeruginosa. The following applies: range over the panel of Table 1, CAMHB.
Assay [4] deals with P. aeruginosa FADDI-PA066. As to the kind of experiment: MIC in CAMHB. The assay is classed as cell-based, Pseudomonas aeruginosa. The note with it: polymyxin resistant CF isolate, 10^6 CFU/mL, 18 h, 37 °C, visible growth.
Assay [5] relates to P. aeruginosa FADDI-PA001. Kind of assay: MIC in CAMHB. The note with it: polymyxin susceptible, 10^6 CFU/mL, 18 h, 37 °C, visible growth. The assay is classed as cell-based, Pseudomonas aeruginosa.
For assay [6], the system named is P. aeruginosa FADDI-PA021. Kind of assay: Impact of sputum biomolecules on lipopeptide activity in CAMHB. The assay is classed as cell-based, Pseudomonas aeruginosa. The following applies: lipopeptide 2 mg/L, 3 h, colony counts; for impact of DNA on antibacterial activity: DNA 125 mg/L; for impact of F-actin/DNA on antibacterial activity: F-actin/DNA 125 mg/L. The method, boiled down: (§1)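 Mid-log cultures (OD500 0.4–0.6; 37 °C, 180 rpm) were diluted to OD ~0.05 in CAMHB. Test compound at 2 mg/L was coincubated for 3 h in 24-well plates with one biomolecule at 125 mg/L: F-actin/DNA, DNA, mucin, phospholipids, surfactant or LPS. Samples were spiral-plated and incubated overnight at 37 °C, and colonies were counted automatically. Detection limit 10 CFU/mL.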

The subject of assay [7] is P. aeruginosa FADDI-PA066. Kind of assay: Transmission electron microscopy of cells growing in biofilm. The assay is classed as cell-based, Pseudomonas aeruginosa. The note with it: 1× MIC (colistin 128 mg/L; octapeptin A3 16 mg/L), 1 h, 37 °C.
For assay [8], the system named is P. aeruginosa FADDI-PA020. Kind of assay: Impact of sputum biomolecules on lipopeptide activity in CAMHB. It counts as cell-based, Pseudomonas aeruginosa. The following applies: lipopeptide 2 mg/L, 3 h, colony counts; for impact of DNA on antibacterial activity: DNA 125 mg/L; for impact of F-actin/DNA on antibacterial activity: F-actin/DNA 125 mg/L. The method, boiled down:
as §1

Assay [9] concerns P. aeruginosa FADDI-PA066. Described as above. It counts as cell-based, Pseudomonas aeruginosa. The following applies: lipopeptide 2 mg/L, 3 h, colony counts; for impact of F-actin/DNA on antibacterial activity: F-actin/DNA 125 mg/L; for impact of mucin on antibacterial activity: mucin 125 mg/L (50% (w/v)); for impact of phospholipids on antibacterial activity: phospholipids 125 mg/L. The method, boiled down: as §1

Assay [10] deals with P. aeruginosa FADDI-PA038. As to the kind of experiment: MIC in CAMHB. It counts as cell-based, Pseudomonas aeruginosa. The following applies: polymyxin susceptible, 10^6 CFU/mL, 18 h, 37 °C, visible growth.
Assay [11] deals with P. aeruginosa FADDI-PA025. As to the kind of experiment: MIC in CAMHB. It counts as cell-based, Pseudomonas aeruginosa. The following applies: polymyxin susceptible, 10^6 CFU/mL, 18 h, 37 °C, visible growth.
For assay [12], the system named is mucin. The following applies: dialysis; ref Huang et al., 32; cited from earlier work.
Assay [13] deals with P. aeruginosa ATCC 27853. Kind of assay: MIC in CAMHB. It counts as cell-based, Pseudomonas aeruginosa. The following applies: polymyxin susceptible, 10^6 CFU/mL, 18 h, 37 °C, visible growth.
The subject of assay [14] is P. aeruginosa FADDI-PA091. As to the kind of experiment: MIC in CAMHB. It counts as cell-based, Pseudomonas aeruginosa. The following applies: polymyxin susceptible, 10^6 CFU/mL, 18 h, 37 °C, visible growth.
For assay [15], the system named is P. aeruginosa CF isolate FADDI-PA066. As to the kind of experiment: Cell viability, planktonic growth in artificial sputum media. The note with it: up to 128 mg/L. It counts as cell-based, Pseudomonas aeruginosa.
Assay [16] relates to P. aeruginosa FADDI-PA022. As to the kind of experiment: MIC in CAMHB. It counts as cell-based, Pseudomonas aeruginosa. The note with it: polymyxin susceptible, 10^6 CFU/mL, 18 h, 37 °C, visible growth.
For assay [17], the system named is P. aeruginosa FADDI-PA070. As to the kind of experiment: MIC in CAMHB. The following applies: polymyxin resistant, 10^6 CFU/mL, 18 h, 37 °C, visible growth. It counts as cell-based, Pseudomonas aeruginosa.
Assay [18] has as its system P. aeruginosa FADDI-PA069. As to the kind of experiment: MIC in CAMHB. The note with it: polymyxin resistant, 10^6 CFU/mL, 18 h, 37 °C, visible growth. It counts as cell-based, Pseudomonas aeruginosa.
The subject of assay [19] is P. aeruginosa FADDI-PA093. As to the kind of experiment: MIC in CAMHB. It counts as cell-based, Pseudomonas aeruginosa. The note with it: polymyxin resistant, 10^6 CFU/mL, 18 h, 37 °C, visible growth.
Assay [20] has as its system P. aeruginosa FADDI-PA065. As to the kind of experiment: MIC in CAMHB. The assay is classed as cell-based, Pseudomonas aeruginosa. The following applies: polymyxin resistant, 10^6 CFU/mL, 18 h, 37 °C, visible growth.
Assay [21] deals with P. aeruginosa FADDI-PA068. As to the kind of experiment: MIC in CAMHB. It counts as cell-based, Pseudomonas aeruginosa. The note with it: polymyxin resistant, 10^6 CFU/mL, 18 h, 37 °C, visible growth.
Assay [22] deals with P. aeruginosa FADDI-PA062. As to the kind of experiment: MIC in CAMHB. It counts as cell-based, Pseudomonas aeruginosa. The following applies: polymyxin resistant, 10^6 CFU/mL, 18 h, 37 °C, visible growth.
The subject of assay [23] is P. aeruginosa FADDI-PA060. As to the kind of experiment: MIC in CAMHB. It counts as cell-based, Pseudomonas aeruginosa. The following applies: polymyxin resistant, 10^6 CFU/mL, 18 h, 37 °C, visible growth.

Converted amounts (≈) assume the structure as drawn. Positions of bridges follow the written chain, without caps; N, C: chain ends. Non-standard residues stand in square brackets, D forms with d. Residues, ends and D or L forms follow the SMILES beside them. *: point of attachment. X1 = CC[C@H](C)CCCCC(=O)*; Dab = NCC[C@H](N)C(=O)O

In the case of `CC[C@H](C)CCCCC(=O)N[C@@H](CCN)C(=O)N[C@H](C(=O)N[C@@H](CCN)C(=O)N[C@H]1CCNC(=O)[C@H]([C@@H](C)O)NC(=O)[C@H](CCN)NC(=O)[C@H](CCN)NC(=O)[C@H](CC(C)C)NC(=O)[C@@H](CC(C)C)NC(=O)[C@H](CCN)NC1=O)[C@@H](C)O` [colistin] (X1-[Dab]T[Dab][Dab][Dab][dL]L[Dab][Dab]T; lactam 4-C (inferred); N-terminus assumed), the minimum inhibitory concentration in assay [1] is 16 µg/mL (≈ 13.7 µM); in [2] it was 0.25 µg/mL (≈ 0.214 µM); in [4], >128 µg/mL; in [5], 0.5 µg/mL (≈ 0.428 µM); in assay [10], 1 µg/mL (≈ 0.855 µM); in [11], 2 µg/mL (≈ 1.71 µM). For the same compound, the minimum inhibitory concentration in assay [13] turned out to be 1 µg/mL (≈ 0.855 µM); in [14], 0.5 µg/mL (≈ 0.428 µM); in assay [16], 1 µg/mL (≈ 0.855 µM). The “MICs against the polymyxin-sensitive isolates” value in assay [3] was 0.25 to 4 mg/L. Further, the “impact of DNA on antibacterial activity” value in [6] and in [8] was “marginally impacted” each time. Moreover, the “impact of F-actin/DNA on antibacterial activity” value in [6] is reported as “inhibited”; in assay [8], “only marginally affected”; in assay [9], “no impact”. Moreover, in assay [7], the “effect on bacterial outer membrane (TEM)” value is given as “blebbing effect with vesicular protrusions from the outer membrane”. Also, in [9], the “impact of mucin on antibacterial activity” value was “not noticeable”. The “impact of phospholipids on antibacterial activity” value in assay [9] is “not discernible”. For the same compound, in assay [12], the binding to mucin result is “avidly bind”. Also, the “activity (reduction of cell viability), in words” value in assay [15] was “inactive even at 128 mg/L”.

Take `CC[C@H](C)CCCCC(=O)N[C@@H](CCN)C(=O)N[C@H](C(=O)N[C@@H](CCN)C(=O)N[C@H]1CCNC(=O)[C@H]([C@@H](C)O)NC(=O)[C@H](CCN)NC(=O)[C@H](CCN)NC(=O)[C@H](CC(C)C)NC(=O)[C@@H](Cc2ccccc2)NC(=O)[C@H](CCN)NC1=O)[C@@H](C)O` [polymyxin B] (X1-[Dab]T[Dab][Dab][Dab][dF]L[Dab][Dab]T; lactam 4-C (inferred); N-terminus assumed): the minimum inhibitory concentration in assay [2] was 0.5 µg/mL (≈ 0.415 µM); in [17], >32 µg/mL; in assay [4], 32 µg/mL (≈ 26.6 µM); in [5] it was 0.5 µg/mL (≈ 0.415 µM); in assay [18] it was >32 µg/mL; in [19] it was 32 µg/mL (≈ 26.6 µM). In addition, the minimum inhibitory concentration in assay [10] is 1 µg/mL (≈ 0.831 µM); in [20], >32 µg/mL; in assay [11] it was 2 µg/mL (≈ 1.66 µM); in assay [21] it was >32 µg/mL; in assay [13] it was 0.5 µg/mL (≈ 0.415 µM); in assay [14] it was 1 µg/mL (≈ 0.831 µM). The minimum inhibitory concentration is >32 µg/mL in [22], >128 µg/mL in assay [23] and 1 µg/mL (≈ 0.831 µM) in [16]. In addition, the “MICs against the polymyxin-sensitive isolates” value in assay [3] lay within 0.25 to 4 mg/L. Also, the “impact of DNA on antibacterial activity” value in [6] and in assay [8] was “marginally impacted” in each case. The “impact of F-actin/DNA on antibacterial activity” value in [6] is listed as “inhibited”; in assay [8], “only marginally affected”; in assay [9], “marginally inhibited”. Further, in assay [9], the “impact of mucin on antibacterial activity” value is “not noticeable”. Moreover, in [9], the “impact of phospholipids on antibacterial activity” value is “not discernible”. In addition, in assay [12], the binding to mucin entry is “avidly bind”. Also, the “activity (reduction of cell viability), in words” value in assay [15] is “inactive even at 128 mg/L”.
